Test results from article PMC3063097 (Angewandte Chemie (International ed. in English), 2010).

Key:
Assay type in all cases: biochemical
Aurora kinase = experiment: in vitro kinase assay Aurora kinase; settings: at 100 μM
[1] = test system: skeletal muscle myosin II; experiment: in vitro ATPase assay myosin II
myosin VI = experiment: in vitro ATPase assay myosin VI; settings: at 50 μM
[2] = biological target: single ATPase motor domain of chicken Myosin Va (Gallus gallus, UniProt Q02440); experiment: enzyme-coupled steady-state actin-activated ATPase assay, single-headed myosin V
PLK1 = experiment: in vitro kinase assay PLK1; settings: at 100 μM
Casein kinase II = experiment: in vitro kinase assay Casein kinase II; settings: at 100 μM
myosin V = experiment: single MANT-ATP turnover measurements, myosin V without actin; settings: absence of actin; data not shown
Abl kinase = experiment: in vitro kinase assay Abl kinase; settings: at 100 μM
CHK1 = experiment: in vitro kinase assay CHK1; settings: at 100 μM
actomyosin V-ADP = actomyosin V-ADP (Gallus gallus, UniProt Q02440); experiment: MANT-ADP release from actomyosin V
Outline: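 Transient-kinetic measurement of MANT-ADP release from a preformed actomyosin V–ADP complex, using the fluorescent nucleotide analog. Release amplitudes are normalized and plotted against test compound concentration. Affinity comes from the best fit of that concentration dependence of the amplitudes.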

p42 MAP kinase = experiment: in vitro kinase assay p42 MAP kinase; settings: at 100 μM

| SMILES | inhibition of kinase (Aurora kinase) | inhibition of ATPase activity ([1]; at 50 μM) | inhibition of ATPase activity (myosin VI) | mode of inhibition (effect on kcat and apparent KM for actin) ([2]; 12 μM MyoVin-1, various concentrations of actin) | increase in KI in presence of 0.1% triton X ([2]; 0.1% triton X in assay buffer vs without) | Ki ([2]; single-headed myosin V, steady-state actin-activated ATP hydrolysis) [µM] | inhibition of kinase (PLK1) | inhibition of kinase (Casein kinase II) | effect on ATP binding and rate-limiting Pi release (myosin V) | inhibition of kinase (Abl kinase) | inhibition of kinase (CHK1) | effect on ADP release (actomyosin V-ADP; actomyosin V-ADP prepared by mixing with ATP) | effect on ADP release (actomyosin V-ADP; actomyosin-ADP prepared by equilibrating actomyosin and ADP, data not shown) | inhibition of kinase (p42 MAP kinase) | inhibition of ATPase activity ([1]; positive control, concentration not given) |
| --- | --- | --- | --- | --- | --- | --- | --- | --- | --- | --- | --- | --- | --- | --- | --- |
| O=C(O)c1cccc(SCc2cccc(Nc3ncc4c(-c5ccc(N6CCOCC6)cc5)[nH]nc4n3)c2)c1 [Compound 8] | 5–10% | not observed any measurable inhibition | not observed any measurable inhibition | uncompetitive inhibition | ~ 1.25 fold | ~6 | 5–10% | 5–10% | unaffected | 5–10% | 5–10% | lowers the amplitude, but not the rate constant of ADP release | unaffected | 5–10% |  |
| Cc1ccc2c(c1)C(=O)C1(O)CCN(c3ccccc3)C1=N2 (stereo not drawn) [blebbistatin, reference compound] |  |  |  |  |  |  |  |  |  |  |  |  |  |  | significantly inhibited |
